What all share (format): functional, Salmonella enterica subsp. enterica serovar Typhimurium
Experiment [1] concerns Salmonella typhimurium. Put plainly: (§1) Specific mutagenicity in the presence of protein S9, was expressed as His+ revertants/nmol, calculated by least-square linear regression. In a few lines:
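Ames plate incorporation assay in TA98 with 0.8 mg Aroclor 1254-induced male rat liver S9 protein per plate plus NADPH-generating cofactors; compounds in DMSO; doses in duplicate on two or three occasions. His+ revertants/nmol from least-squares linear regression of the dose-response curve's linear part, up to 10 µg/plate.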

Experiment [2] concerns Salmonella typhimurium. The experiment is described as follows: (§2) Mutagenicity determined by Ames assay in Salmonella Typhimurium strain TA98, with metabolic activation by Aroclor 1254 induced rat liver S9 at a dose of 5 ug/plate. In a few lines: (§3)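 Ames plate incorporation assay, modified per Claxton, in TA98. Compounds dissolved in DMSO. Each plate received 0.8 mg S9 protein from livers of Aroclor 1254-treated male rats, plus NADPH-generating cofactors. Each dose was run in duplicate on two or three separate occasions. Values are mean His+ revertants/plate.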
(In general: In the Ames test, an excess of revertant colonies over the control signals mutagenicity.)

The subject of experiment [3] is Salmonella typhimurium. Put plainly: (§4) Mutagenicity determined by Ames assay in Salmonella Typhimurium strain TA98, with metabolic activation by Aroclor 1254 induced rat liver S9 at a dose of 1.0 ug/plate. The method in brief: as §3
Experiment [4] has as its system Salmonella typhimurium. Put plainly: (§5) Mutagenicity determined by Ames assay in Salmonella Typhimurium strain TA98, with metabolic activation by Aroclor 1254 induced rat liver S9 at a dose of 0.5 ug/plate. The method in brief:
as §3

The test system of experiment [5] is Salmonella typhimurium. Put plainly: (§6) Mutagenicity determined by Ames assay in Salmonella Typhimurium strain TA98, without metabolic activation by Aroclor 1254 induced rat liver S9 at a dose of 1.0 ug/plate. The method in brief:
(§7)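 Ames plate incorporation assay in TA98, modified per Claxton, with no S9 or cofactors added. Test compounds were given from DMSO solution. Each dose level was plated in duplicate on two or three separate occasions. Read-out is mean His+ revertants/plate.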

Experiment [6] has as its system Salmonella typhimurium. The experiment is described as follows: Mutagenicity determined by Ames assay in Salmonella Typhimurium strain TA98, without metabolic activation by Aroclor 1254 induced rat liver S9 at a dose of 0.5 ug/plate. Further details: unit: revertants/plate. The method in brief: as §7
For experiment [7], the system named is Salmonella typhimurium. The experiment is described as follows: (§8) Mutagenicity determined by Ames assay in Salmonella Typhimurium strain TA98, with metabolic activation by Aroclor 1254 induced rat liver S9 at a dose of 20 ug/plate. In a few lines: as §3
The subject of experiment [8] is Salmonella typhimurium. Put plainly: (§9) Mutagenicity determined by Ames assay in Salmonella Typhimurium strain TA98, without metabolic activation by Aroclor 1254 induced rat liver S9 at a dose of 20 ug/plate. The method in brief: as §7
Experiment [9] relates to Salmonella typhimurium. The experiment is described as follows: (§10) Specific mutagenicity in the absence of protein S9, was expressed as His+ revertants/nmol, calculated by least-square linear regression. In a few lines: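 Ames plate incorporation assay in TA98 without S9; compounds in DMSO; doses in duplicate on two or three occasions. His+ revertants/nmol from least-squares linear regression of the linear part of the dose-response curve, up to 10 µg/plate for most compounds and to 5 or 20 µg/plate for others.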

Experiment [10] concerns Salmonella typhimurium. The experiment is described as follows: (§11) Mutagenicity determined by Ames assay in Salmonella Typhimurium strain TA98, without metabolic activation by Aroclor 1254 induced rat liver S9 at a dose of 5 ug/plate. In a few lines:
as §7

The test system of experiment [11] is Salmonella typhimurium. The experiment is described as follows: (§12) Mutagenicity determined by Ames assay in Salmonella Typhimurium strain TA98, with metabolic activation by Aroclor 1254 induced rat liver S9 at a dose of 10 ug/plate. The method in brief: as §3
Experiment [12] concerns Salmonella typhimurium. Put plainly: (§13) Mutagenicity determined by Ames assay in Salmonella Typhimurium strain TA98, without metabolic activation by Aroclor 1254 induced rat liver S9 at a dose of 10 ug/plate. The method in brief:
as §7

For experiment [13], the system named is Salmonella typhimurium. The experiment is described as §13. The method in brief:
(§14)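 Ames plate incorporation test following Claxton's modification, run without S9, with compounds dissolved in DMSO. Each dose was plated in duplicate on two or three separate occasions, and the value is the mean His⁺ revertants/plate. The positive control was 2-nitrofluorene at 3 μg/plate, with DMSO as the solvent control.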
This is another data set of the same source.

Experiment [14] concerns Salmonella typhimurium. The description is as §4. The method in brief: (§15)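 Ames plate incorporation test following Claxton's modification, with compounds dissolved in DMSO. Each plate received 0.8 mg S9 protein from livers of Aroclor 1254-treated male rats plus NADPH-generating cofactors. Each dose was plated in duplicate on two or three separate occasions, and the value is the mean His⁺ revertants/plate. The positive control was 2-anthramine at 0.5 μg/plate, with DMSO as the solvent control.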
The source holds these as a separate data set.

Experiment [15] deals with Salmonella typhimurium. The description is as §6. In a few lines: as §14
This is another data set of the same source.

Experiment [16] relates to Salmonella typhimurium. The experiment is described as §10. The method in brief: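 Calculated as His⁺ revertants/nmol by least-squares linear regression over the linear portion of the no-S9 plate-incorporation dose–response (DMSO solutions, duplicate plates, two or three occasions). The fit ran to 10 μg/plate for most compounds, but for two compounds it ran to 5 or 20 μg/plate.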
The source holds these as a separate data set.

Experiment [17] has as its system Salmonella typhimurium. The experiment is described as §12. In a few lines:
as §15
This is another data set of the same source.

For experiment [18], the system named is Salmonella typhimurium. The experiment is described as §2. The method in brief:
as §15
The source holds these as a separate data set.

The subject of experiment [19] is Salmonella typhimurium. Described as §9. In a few lines: as §14
This is another data set of the same source.

The subject of experiment [20] is Salmonella typhimurium. The experiment is described as §5. The method in brief:
as §15
The source holds these as a separate data set.

The subject of experiment [21] is Salmonella typhimurium. The experiment is described as §1. In a few lines:
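Calculated as His⁺ revertants/nmol by least-squares linear regression over the linear portion of the dose–response to 10 μg/plate. Plates received 0.8 mg Aroclor 1254-induced male rat liver S9 protein with NADPH-generating cofactors. Compounds were dissolved in DMSO and plated in duplicate on two or three occasions.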
This is another data set of the same source.

In experiment [22] the test system is Salmonella typhimurium. Described as §11. In a few lines: as §14
The source holds these as a separate data set.

Experiment [23] has as its system Salmonella typhimurium. Described as §8. In a few lines:
as §15
The source holds these as a separate data set.

Molecules are shown by their SMILES.

Turning to `C1=CC2OC2c2ccc3c4c5c(cccc5cc3c21)C=C4` (stereo not drawn), the Activity in [1] is given as 5.6; in [9], 0.2. Further, the Mutagenicity in experiment [2] was found to be 176; in [3], 71; in experiment [4] it was 58; in experiment [5], 26; in [6], 28; in experiment [7], 350. Also, the Mutagenicity came to 46 in experiment [8], 34 in [10], 272 in experiment [11] and 39 in experiment [12].
Regarding `O[C@H]1C=Cc2c(ccc3c4c5c(cccc5cc23)C=C4)[C@@H]1O`, the Mutagenicity in experiment [13] is given as 45; in experiment [14], 100; in experiment [15], 40; in experiment [17], 469; in experiment [18] it was 335; in experiment [19], 75. In addition, the Mutagenicity in experiment [6] turned out to be 36; in [20] it was 67; in experiment [22], 43; in experiment [23] it was 543. For the same molecule, the Activity in experiment [16] is 0.7; in [21], 9.4.
On to `O[C@H]1c2ccc3c4c5c(cccc5cc3c2[C@@H]2OC2[C@@H]1O)C=C4` (stereo partly drawn), for which the Mutagenicity in experiment [13] is listed as 172; in experiment [14] it was 86; in experiment [15] it was 53; in experiment [17], 287; in experiment [18], 283; in experiment [19], 93. For the same molecule, the Mutagenicity stood at 37 in [6], 51 in experiment [20], 186 in experiment [22] and 148 in experiment [23]. Besides, the Activity is recorded as 10 in experiment [16] and 12.9 in experiment [21].
Regarding `C1=Cc2c3ccc4ccccc4c3cc3cccc1c23` [BENZO[J]ACEANTHRYLENE], the Activity in experiment [1] is 12.9; in experiment [9] it was 0.1. In addition, the Mutagenicity came out at 429 in experiment [2]; 103 in experiment [3]; 76 in experiment [4]; 39 in experiment [5]; 35 in experiment [6]; 915 in [7]. In addition, the Mutagenicity in [8] came to 38; in experiment [10], 38; in experiment [11] it was 694; in [12] it was 32.
